XBP1 UPR activ: activators of adaptive arm of unfolded protein response (XBP1). CHO-XBP1 luciferase reporter, IRE1-XBP1 UPR activation, luminescence; percent of tunicamycin response, DMSO as zero. activation, % at 20 µM. 330,000 compounds, 0.33% hits. AID 463104;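 active = versus positive control, 20 µM dose yields 30% or more activation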
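Material: CHO-XBP1 cells stably carrying IRE1-XBP1-driven luciferase reporter / Amount: 1000 cells per well / Compound: 20 µM, 1% DMSO / Times: 6 h treatment, 37 °C / Detection: luciferase luminescence / Measure: % activation of reporter signal versus tunicamycin and DMSO controls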
CHOP inh: CHOP inhibition in unfolded protein response; CHO-K1 CHOP-promoter luciferase, tunicamycin-induced, 15-18 h; inhibition, % at 10 µM; 220,000 compounds, 3.8% hits; AID 2732;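 active = compounds that reduced the stress-induced luciferase reporter signal by more than about 70% of percent inhibition, limit read from the data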
GAA850 FXN act: activators of GAA850 frataxin (FXN) promoter. HEK293 lucGAA850 FXN promoter luciferase reporter, 24 h; percent of 10 µM SAHA response. activation, % at 6 µM. 360,000 compounds, 0.56% hits. AID 540364;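 active = activation above the average of all compounds screened plus 3 SD, cutoff fixed separately per campaign, cut at about 7.5% in these data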
CHOP UPR activ: activators of apoptotic arm of unfolded protein response (CHOP); 330,000 compounds, 0.34% hits; CHO-CHOP luciferase reporter, UPR activation, luminescence; percent of tunicamycin response over DMSO baseline; AID 449763; activation, % at 10 µM;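 active = at 10 µM dose, activation of 40% or more, normalized to positive control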
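System: CHO-CHOP luciferase reporter cell line | Buffer or medium: F12 medium containing 10% fetal bovine serum | Doses: One dose, 10 µM in 0.5% DMSO | Times: 6 h compound exposure at 37 °C after overnight seeding | Signal: Luciferase luminescence | Read-out: % activation vs tunicamycin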
Of the large screens only hits and unclear results are named; the others gave an inactive call. Many of the other results were omitted from the sample, so hits are more common in it than they were.

O=C(COC(=O)c1ccc([N+](=O)[O-])o1)Nc1cccc(S(=O)(=O)N2CCCCC2)c1	none
Cc1ccc(-n2nc(C)c3c2OC(N)=C(C#N)C3c2ccc(F)cc2)cc1 (centres undefined)	CHOP inh 83
CC/C(=C(\c1ccccc1)c1ccc(OCCN(C)C)cc1)c1ccccc1	none
O=C(NC1CCCCCC1)C1CCC(CNS(=O)(=O)c2ccc(Br)s2)CC1 (centres undefined)	CHOP inh 94.7
O=C(Nc1ccc(N2CCN(C(=O)c3ccc(Cl)cc3)CC2)cc1)c1cc2ccccc2o1	none
CCN(CC)C(=O)c1cccc(-c2csc(C(C)(O)c3cccc(F)c3)n2)c1 (centres undefined)	none (no result: XBP1 UPR activ, CHOP inh, CHOP UPR activ)
S=C(NNc1ccc2ccccc2c1)NC1CCCCC1	CHOP inh 81
COc1cccc(-c2cnc(C(O)c3ccc(C)c(F)c3)[nH]2)c1 (centres undefined)	none (no result: XBP1 UPR activ, CHOP inh, CHOP UPR activ)
COc1ccc(CC(=O)OCC(=O)NC(=O)NC23CC4CC(CC(C4)C2)C3)cc1	CHOP inh 96
Cc1nc(C(F)(F)F)ccc1C(=O)N1CCC1(C)C(=O)NS(=O)(=O)c1ccc(C(C)(C)C)cc1 (centres undefined)	none (no result: XBP1 UPR activ, CHOP inh, CHOP UPR activ)
O=C(NCc1cc(C(F)(F)F)ccc1Cl)c1cccc2c1C(=O)c1ccc(-c3ccc(OC(F)(F)F)cc3)cc1S2(=O)=O	XBP1 UPR activ 162.4, CHOP UPR activ 91.3 (no result: CHOP inh, GAA850 FXN act)
CC1(C(=O)NS(=O)(=O)Cc2cccc(Cl)c2)CCN1C(=O)CCc1cccs1 (centres undefined)	none (no result: XBP1 UPR activ, CHOP inh, CHOP UPR activ)
O=c1ccc2cc(S(=O)(=O)N3CCN(c4cc(Cl)ccc4Cl)CC3)ccc2o1	CHOP inh 70
Brc1ccc2c(c1)OCCOCCOc1cc(Br)ccc1OCCOCCOCCO2	CHOP inh 83
C=C(C)c1cccc(C(C)(C)NC(=O)Nc2cc(C)ccn2)c1	CHOP inh 91.6
O=CNn1cnc2c(oc3nc(-c4ccccc4)cc(-c4ccco4)c32)c1=O	CHOP inh 85.3
CCOc1cc([C@@H]2C[C@H]3CN(c4ccccc4)C(=O)[C@]34CCCN24)ccc1OC	CHOP inh 84.2
CCN(CC)C(=O)C1=C(C)N(Cc2ccc(OC)cc2)C(=O)C(CC(=O)NCC2CCCCC2)C1 (centres undefined)	none (no result: XBP1 UPR activ, CHOP inh, CHOP UPR activ)
CCN(CC)c1ccc2cc(C(C)=O)c(=O)oc2c1	none
Cc1cccc(COCC(CC(C)C)N2CCN(C(=O)c3ccc(C(C)(C)C)cc3)CCC2=O)c1 (centres undefined)	CHOP inh 71
Cc1cc(Br)ccc1SCC(=O)OC/C(O)=C(\C#N)c1nc2ccccc2[nH]1	CHOP inh 101.5
CCN(CC)C(=O)C1CCCN(Cc2ccc(F)c(F)c2)C1 (centres undefined)	CHOP inh 86
Cc1ccc(C2=N/C(=C\c3cccnc3)C(=O)O2)cc1	none
CCOc1cccc(NCc2cc3c(C(C)(C)C)nn(-c4ccccc4)c3[nH]c2=O)c1	none
CC(C)c1ccc(CNC(=O)CSCC(=O)Nc2ccc3ccccc3c2)cc1	CHOP inh 86.0
O=C(Nc1cccc(F)c1)Nc1nnc([C@@H]2O[C@H](CO)[C@@H](O)[C@H]2O)s1	none (no result: XBP1 UPR activ, CHOP inh, CHOP UPR activ)
Cc1cccn2c(=O)c3cc(C(=O)NC4CCS(=O)(=O)C4)sc3nc12 (centres undefined)	none
O=C(N/N=C/c1cccc(F)c1)c1c(O)c2c([nH]c1=O)CCCC2	CHOP inh 82
Cc1cc(N2CCN(C(=O)c3ccco3)CC2)n2nc(-c3cccc(Cl)c3)cc2n1	CHOP inh 95.8
COCCNC(=O)C1(C)CCN(C(=O)c2sccc2C)C1 (centres undefined)	none (no result: XBP1 UPR activ, CHOP inh, CHOP UPR activ)
CCOC(=O)C1(CCC(C)C)CC(CSc2nc3ccccc3[nH]2)OC1=O (centres undefined)	CHOP inh 89
CC1(C(=O)Nc2ccccc2)CCN1C(=O)CCc1ccc(Cl)cc1Cl (centres undefined)	none (no result: XBP1 UPR activ, CHOP inh, CHOP UPR activ)
COc1ccc(CNC(=O)Nc2nnc([C@@H]3C[C@H](O)[C@@H](CO)O3)s2)cc1	none (no result: XBP1 UPR activ, CHOP inh, CHOP UPR activ)
CN(C(=O)COc1ccccc1C(=O)NCCOc1ccccc1)c1ccccc1	CHOP inh 79
COc1cc(/C=C2/CCC/C(=C\c3cc(O)c(OC)c(Cl)c3)C2=O)cc(Cl)c1O	CHOP inh 79.7
Cc1ccc(-c2cc(C(=O)OCC(=O)Nc3cc(C)on3)c3ccccc3n2)c(C)c1	CHOP inh 89
Cc1nn(-c2ccccc2)c2c1C(c1cccs1)C(C#N)=C(N)O2 (centres undefined)	none
COc1cccc(/C=N/NC(=O)C(=O)Nc2ccccc2OC(F)(F)C(F)F)c1O	CHOP inh 78.1
Cc1ccc(Cl)cc1NC(=S)N(Cc1cccs1)C1CCCC1	CHOP inh 82
COC(=O)c1c(NC(NC(=O)CC(C)C)C(Cl)(Cl)Cl)sc2c1CCC2 (centres undefined)	CHOP inh 91
CN(C)c1ncnc2c1ncn2[C@H]1CN(CCN2CCOCC2)C[C@@H](CO)O1	none (no result: XBP1 UPR activ, CHOP inh, CHOP UPR activ)
CCOC(=O)c1sc(NC(=O)Nc2ccccc2Cl)cc1C	CHOP inh 80
CSc1ncnc2c1ncn2CCCNCCCc1ccccc1	none (no result: XBP1 UPR activ, CHOP inh, CHOP UPR activ)
O=C(COC(=O)CC12CC3CC(CC(C3)C1)C2)Nc1ncc(Cl)cc1Cl	CHOP inh 77
CCCc1cc(C(=O)OC)c(NC(=O)OCC)s1	CHOP inh 74.0
Nc1c(C(=O)Nc2nccs2)sc2nc(-c3cccs3)cc(C(F)(F)F)c12	none
CC1(C(=O)Nc2ccc3[nH]ncc3c2)CCN1C(=O)C/C=C/c1ccccc1 (centres undefined)	none (no result: XBP1 UPR activ, CHOP inh, CHOP UPR activ)
COc1ccccc1NC(=O)COC(=O)Cn1c(C)csc1=O	none (no result: XBP1 UPR activ, CHOP inh, CHOP UPR activ)
Cc1ccc(C(O)c2ncc(-c3ccccc3Cl)[nH]2)cc1F (centres undefined)	none (no result: XBP1 UPR activ, CHOP inh, CHOP UPR activ)
CCOC(=O)C1=C(C)N=c2sc(=Cc3cc(Cl)c(OCC(=O)O)c(Cl)c3)c(=O)n2C1c1cccc(OC)c1 (centres undefined)	none (no result: XBP1 UPR activ, CHOP inh, CHOP UPR activ)
CCOc1ccc(CSC(=N)N)cc1Cl	none
O=S1(=O)CC/C(=N/Nc2ccccn2)c2cc(F)ccc21	none
CCCCN(CCCC)CP(=O)(c1ccccc1)c1ccccc1	CHOP inh 73
CCOc1cc(CNCc2ccccc2)ccc1OCc1ccc(Cl)cc1	none (no result: CHOP inh)
Cc1ccc(-c2nc(=S)c3c(n2Cc2ccco2)CC(C)(C)OC3)cc1	GAA850 FXN act 7.6
CCOC(=O)Cc1csc(NC(=O)c2c(O)c3ccccc3n(CC(C)C)c2=O)n1	CHOP inh 85
O=C(Cn1nc(-c2ccccc2)ccc1=O)Nc1ccc(NC(=O)c2ccccn2)cc1	CHOP inh 93.7
CC(C)OCCCN1C(=O)c2[nH]nc(-c3ccccc3O)c2C1c1cccc(Cl)c1 (centres undefined)	CHOP inh 94.5
CC(C)(C)c1ccc(/C=N/NC(=S)NC2CCCCC2)cc1	CHOP inh 72
Cc1[nH]c2ccccc2c1SCCN	none (no result: CHOP inh)
COC(=O)c1c(NC(NC(=O)C(C)(C)C)C(Cl)(Cl)Cl)sc2c1CCC2 (centres undefined)	CHOP inh 78
CC(C)Nc1ncnc2ccc(Br)cc12	CHOP inh 78.6
COc1ccc(-c2ccc(C(=O)Nc3ccc(OC)nc3)c3occc23)c(C)c1	none (no result: XBP1 UPR activ, CHOP inh, CHOP UPR activ)
O=C(Nc1cccc(Cl)c1)c1csc([C@H]2C[C@H](O)[C@@H](CO)O2)n1	none (no result: XBP1 UPR activ, CHOP inh, CHOP UPR activ)
CCc1nc2ccc(C(=O)N3CCN(c4ccccc4)CC3)cn2c1N(C)CCC(C)C	none (no result: XBP1 UPR activ, CHOP inh, CHOP UPR activ)
Cc1ccc(NC(=O)c2cc(-n3cnnc3)ccc2Cl)cc1	none
